Assay results taken from ChEMBL document CHEMBL1136495, “Synthesis of new 3-arylisoquinolinamines: effect on topoisomerase I inhibition and cytotoxicity” (Bioorg Med Chem Lett, 2003).

What was measured:
A549 = test: Cytotoxic activity against A 549 human lung tumor cell line, using sulforhodamine B (SRB) assay.; format: functional, cell-based
In short: (§1)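 In vitro sulforhodamine B (SRB) staining assay on human tumor cell lines. Values are reported as IC50 for cytotoxicity.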

SK-OV-3 = test: Cytotoxic activity against SKOV-3 human ovarian tumor cell line, using sulforhodamine B (SRB) assay.; format: functional, cell-based; in short: as §1
[1] = biological target: T1, DNA topoisomerase 1 (Homo sapiens) (UniProt P11387); test: Inhibitory activity against Topoisomerase I in supercoiled DNA unwinding assay method; Weak activity
T1 sequence (whole entry): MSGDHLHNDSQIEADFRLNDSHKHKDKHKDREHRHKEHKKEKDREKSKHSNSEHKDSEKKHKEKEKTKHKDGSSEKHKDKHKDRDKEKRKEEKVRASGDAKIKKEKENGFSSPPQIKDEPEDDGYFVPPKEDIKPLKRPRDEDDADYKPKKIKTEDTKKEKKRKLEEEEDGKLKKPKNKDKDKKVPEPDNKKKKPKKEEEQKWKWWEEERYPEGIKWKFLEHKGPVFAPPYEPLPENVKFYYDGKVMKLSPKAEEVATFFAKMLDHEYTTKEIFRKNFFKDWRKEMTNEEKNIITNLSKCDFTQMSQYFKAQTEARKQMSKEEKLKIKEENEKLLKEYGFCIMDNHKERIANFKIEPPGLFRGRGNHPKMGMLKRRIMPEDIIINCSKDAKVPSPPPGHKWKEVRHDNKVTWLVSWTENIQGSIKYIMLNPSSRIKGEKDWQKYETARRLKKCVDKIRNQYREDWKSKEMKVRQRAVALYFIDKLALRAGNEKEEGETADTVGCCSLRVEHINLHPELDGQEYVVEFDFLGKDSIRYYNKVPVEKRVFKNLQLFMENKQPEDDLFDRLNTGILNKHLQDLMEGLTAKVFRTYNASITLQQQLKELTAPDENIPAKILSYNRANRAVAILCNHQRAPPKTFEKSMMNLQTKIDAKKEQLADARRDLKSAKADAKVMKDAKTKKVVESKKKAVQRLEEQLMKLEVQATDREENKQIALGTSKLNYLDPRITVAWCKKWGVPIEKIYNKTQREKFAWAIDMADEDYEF

SK-MEL-2 = test: Cytotoxic activity against SK-MEL-2 human melanoma cell line, using sulforhodamine B (SRB) assay.; format: functional, cell-based; in short: as §1
HCT-15 = test: Cytotoxic activity against HCT 15 human colon tumor cell line, using sulforhodamine B (SRB) assay.; format: functional, cell-based; in short: as §1
OCI-AML2 [2] = test: Cytotoxic activity against DX-100: doxorubicin (100 ng/mL) resistant AML-2 cell line was determined; format: functional
OCI-AML2 [3] = test: Cytotoxic activity against wild type AML-2 leukemia cell line was determined; format: functional
OCI-AML2 [4] = test: Cytotoxic activity against D100 daunorubicin (100 nM) resistant AML-2 cell line was determined; format: functional
[5] = biological target: T1, DNA topoisomerase 1 (Homo sapiens); test: Inhibitory activity against Topoisomerase I was determined by the supercoiled DNA unwinding assay method; Greater activity than Camptothecin

Compound | IC50 (A549) | IC50 (SK-OV-3) | Activity [1] | IC50 (SK-MEL-2) | IC50 (HCT-15) | Cytotoxicity (OCI-AML2 [2]) | Cytotoxicity (OCI-AML2 [3]) | Cytotoxicity (OCI-AML2 [4]) | Activity (OCI-AML2 [4]) | Activity [5]
CN1CCCN(c2nc(-c3cccc4ccccc34)cc3ccccc23)CC1 | 0.52 µM | 3.64 µM | Weak activity | 1.98 µM | 1.93 µM | – | – | – | – | –
c1ccc(CNc2nc(-c3ccccc3)cc3ccccc23)cc1 | 177 µM | 102 µM | Weak activity | 83 µM | 87.4 µM | – | – | – | – | –
Cc1ccc2c(NCc3ccccc3)nc(-c3ccccc3)cc2c1 | 122 µM | 156 µM | – | 94.4 µM | 64.2 µM | – | – | – | – | –
CCN1CCN(c2nc(-c3ccc(C)cc3)cc3cc(C)ccc23)CC1 | 26.9 µM | 63.4 µM | Weak activity | 14.4 µM | 8.07 µM | – | – | – | – | –
Cc1ccccc1-c1cc2ccccc2c(N)n1 | 3.14 µM | 1.81 µM | – | 2.11 µM | 1.92 µM | – | – | – | – | –
CN1CCCN(c2nc(-c3ccc(Br)cc3)cc3ccccc23)CC1 | 6.04 µM | 3.85 µM | – | 4.12 µM | 5.26 µM | – | – | – | – | –
Cc1ccc(-c2cc3ccccc3c(N3CCCN(C)CC3)n2)cc1 | 1.22 µM | 9.34 µM | – | 6.18 µM | 7.84 µM | – | – | – | – | –
CCN1CCN(c2nc(-c3ccccc3)cc3cc(C)ccc23)CC1 | 18.2 µM | 41.8 µM | – | 11.9 µM | 2.42 µM | – | – | – | – | –
Cc1cccc(-c2cc3cc(C)ccc3c(NCc3ccccc3)n2)c1 | 171 µM | 146 µM | Weak activity | 88.7 µM | 111 µM | – | – | – | – | –
Cc1ccc2c(NCCN)nc(-c3ccccc3Cl)cc2c1 | > 300 µM | > 300 µM | Weak activity | > 300 µM | > 300 µM | – | – | – | – | –
COc1cccc2c1C(=O)c1c(O)c3c(c(O)c1C2=O)C[C@@](O)(C(=O)CO)C[C@@H]3O[C@H]1C[C@H](N)[C@H](O)[C@H](C)O1 [DOXORUBICIN] | – | 1.17 µM | – | 4.78 µM | 1.67 µM | 3.2 µg/mL | 0.01 µg/mL | 1.93 µg/mL | – | –
Cc1ccc2c(N)nc(-c3ccccc3C)cc2c1.Cl | 0.17 µM | 0.21 µM | – | 0.14 µM | 0.17 µM | 0.0056 µg/mL | 0.0078 µg/mL | – | 0.0027 µg/mL | –
CN1CCN(c2nc(-c3ccccc3)cc3ccccc23)CC1 | 13.6 µM | 13.7 µM | – | 14.5 µM | 13.9 µM | – | – | – | – | –
CCN1CCN(c2nc(-c3ccccc3Cl)cc3cc(C)ccc23)CC1 | 13.4 µM | 195 µM | – | 5.58 µM | 5.58 µM | – | – | – | – | Greater activity than Camptothecin
Cc1ccc2c(N3CCCN(C)CC3)nc(-c3ccccc3C)cc2c1 | 0.44 µM | 0.7 µM | – | 0.99 µM | 1.2 µM | – | – | – | – | –
COc1cccc2c1C(=O)c1c(O)c3c(c(O)c1C2=O)C[C@@](O)(C(C)=O)C[C@@H]3O[C@H]1C[C@H](N)[C@H](O)[C@H](C)O1 [DAUNORUBICIN] | – | – | – | – | – | 0.43 µg/mL | 0.001 µg/mL | 0.52 µg/mL | – | –
Cc1ccc2c(NCCN)nc(-c3ccccc3C)cc2c1 | > 300 µM | > 300 µM | Weak activity | > 300 µM | > 300 µM | – | – | – | – | –
CCN1CCN(c2nc(-c3ccccc3C)cc3cc(C)ccc23)CC1 | 21 µM | 62 µM | – | 12.8 µM | 8.65 µM | – | – | – | – | –
Cc1ccc(-c2cc3cc(C)ccc3c(NCCN)n2)cc1 | > 300 µM | > 300 µM | – | > 300 µM | > 300 µM | – | – | – | – | Greater activity than Camptothecin
Cc1ccc(-c2cc3ccccc3c(NCc3ccccc3)n2)cc1 | 168 µM | 193 µM | – | 133 µM | 171 µM | – | – | – | – | –
CC(=O)N[C@H]1CC[C@H](Nc2nc(-c3ccccc3)cc3ccccc23)CC1 | 145 µM | 186 µM | Weak activity | 183 µM | 253 µM | – | – | – | – | –
CN1CCCN(c2nc(-c3ccc(Cl)cc3)cc3ccccc23)CC1 | 11.8 µM | 20 µM | – | 8.55 µM | 9.78 µM | – | – | – | – | –
Cc1ccccc1-c1cc2ccccc2c(N[C@H]2CC[C@H](N)CC2)n1 | 10.2 µM | 9.17 µM | Weak activity | 6.45 µM | 7.65 µM | – | – | – | – | –
Cc1cccc(-c2cc3ccccc3c(NCc3ccccc3)n2)c1 | 103 µM | 168 µM | Weak activity | 85 µM | 108 µM | – | – | – | – | –
Cc1cccc(-c2cc3ccccc3c(N3CCCN(C)CC3)n2)c1 | 8.57 µM | 8.22 µM | Weak activity | 8.85 µM | 9.2 µM | – | – | – | – | –
Cc1ccc2c(NCCN)nc(-c3ccccc3)cc2c1 | > 300 µM | > 300 µM | – | > 300 µM | > 300 µM | – | – | – | – | Greater activity than Camptothecin
N[C@H]1CC[C@H](Nc2nc(-c3ccccc3)cc3ccccc23)CC1 | 7.95 µM | 4.36 µM | – | 7.7 µM | 7.24 µM | – | – | – | – | –
CN1CCCN(c2nc(-c3ccccc3)cc3ccccc23)CC1 | 10.8 µM | 17 µM | – | 8.38 µM | 11.1 µM | – | – | – | – | Greater activity than Camptothecin
Nc1nc(-c2ccccc2)cc2ccccc12 | 2.73 µM | 2.03 µM | – | 1.48 µM | 1.87 µM | – | – | – | – | –
CCN1CCN(c2nc(-c3ccccc3)cc3ccccc23)CC1 | 55.4 µM | 68.9 µM | Weak activity | 95.7 µM | 7.22 µM | – | – | – | – | –
